SENP8 block-1 = blocks the human protease SENP8; AID 2540; inhibition, % at 10 µM; purified SENP8, Z-RLRGG-aminoluciferin cleavage, luminescence; actives 1.2% (n = 330,000); Q96LD8; in the data active = inhibition above about 50%
SENP7 inh = inhibitors of human SENP7 protease; actives 1.5% (n = 330,000); recombinant SENP7, Z-RLRGG-aminoluciferin luminescence, 40 min; Q9BQF6; inhibition, % at 5 µM;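 active = inhibition above about 50% at the single test dose, limit read from the data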;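 also: plate controls were DMSO with enzyme for no effect and no enzyme buffer wells for full effect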
Target sequence (Q9BQF6 706-1050 limits assumed): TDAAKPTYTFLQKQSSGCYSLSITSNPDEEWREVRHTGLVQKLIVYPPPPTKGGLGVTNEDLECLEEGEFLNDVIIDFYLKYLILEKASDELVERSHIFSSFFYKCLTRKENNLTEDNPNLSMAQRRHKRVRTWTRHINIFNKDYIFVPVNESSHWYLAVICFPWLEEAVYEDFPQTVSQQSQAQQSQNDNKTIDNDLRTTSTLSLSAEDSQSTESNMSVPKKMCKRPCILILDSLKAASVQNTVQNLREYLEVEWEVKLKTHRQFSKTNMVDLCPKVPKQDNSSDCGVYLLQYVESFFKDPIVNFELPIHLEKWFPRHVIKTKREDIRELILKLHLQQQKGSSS
SENP8 block-2 = inhibitors of human SENP8 protease. AID 602440. recombinant SENP8, Nedd8 substrate fluorescence. inhibition, % at 20 µM. actives 0.64% (n = 360,000); in the data active = inhibition mostly above about 40%, no sharp cut-off; inactive = mostly below about 27%
SENP6 inh = blocks the human protease SENP6; Q9GZR1; Recombinant SENP6 catalytic domain, aminoluciferin luminescence; inhibition, % at 10 µM; actives 1.8% (n = 330,000); AID 2599;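 active = inhibition above about 50% at the single tested dose, limit read from the data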;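 also: plate controls were DMSO wells with enzyme for no effect and DMSO wells lacking enzyme for full effect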
SENP1 FRET inh = blocks the human SENP1 SUMO protease catalytic domain; inhibition, % at 10 µM; Q9P0U3; actives 0.21% (n = 360,000); recombinant SENP1 catalytic domain, CyPet-SUMO1-YPet FRET cleavage;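 active = inhibition at least 30% at 10 µM, raw YFP signal under a set limit, fluorescence ratio 0.5 to 1.5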;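 also: 0% = enzyme with DMSO and 100% = no enzyme wells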
Target sequence (Q9P0U3 419-644 limits assumed): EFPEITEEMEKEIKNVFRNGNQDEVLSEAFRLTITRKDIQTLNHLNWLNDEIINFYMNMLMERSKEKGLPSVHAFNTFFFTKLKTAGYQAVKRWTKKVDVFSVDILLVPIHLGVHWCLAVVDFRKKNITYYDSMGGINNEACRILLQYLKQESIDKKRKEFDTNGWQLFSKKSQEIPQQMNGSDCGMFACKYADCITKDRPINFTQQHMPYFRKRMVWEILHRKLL
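Test system: human SENP1 catalytic domain; medium: Tris pH 8 buffer plus EDTA, NaCl, BME, BSA, NP40, catalase; incubation: 50 min reaction at room temperature; technique: FRET, CFP and YFP emission; controls: no-enzyme low control and enzyme-plus-DMSO high control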
NRP1-CendR mod = NRP-1/CendR interaction modulation; O14786; FAM-RPARPAR peptide binding to NRP-1, fluorescence polarization; inhibition, % at 25 µM; actives 0.85% (n = 360,000); AID 602438;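 active = inhibition or corrected inhibition above about 18%, plus a signal ratio from 0.5 to 1.5, limit read from the data, passing the limit was not always enough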
SENP8 confirm = confirmation of human SENP8 protease inhibitors. Recombinant SENP8, Z-RLRGG-aminoluciferin luminescence, 60 min. shares compounds with SENP7 inh. inhibition, % at 12.5 µM. actives 40% (n = 6,200);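 active = mean inhibition across replicates above about 50%, limit read from the data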
SENP6 confirm = human SENP6 inhibition, confirmed | shares compounds with SENP7 inh | recombinant SENP6, Z-RLRGG-aminoluciferin luminescence | inhibition, % at 12.5 µM | actives 58% (n = 6,200) | AID 488915
SENP7 confirm = human SENP7 inhibition, confirmed. shares compounds with SENP7 inh. recombinant SENP7, Z-RLRGG-aminoluciferin luminescence, 40 min. inhibition, % at 12.5 µM. actives 69% (n = 6,200). AID 488917
Casp3 SENP sel = selectivity test for SENP inhibitors: human caspase-3 inhibition; purified caspase-3, Z-DEVD-aminoluciferin luminescence, 60 min; inhibition, % at 12.5 µM; actives 60% (n = 6,200); shares compounds with SENP7 inh;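 active = mean inhibition above about 50%, limit read from the data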;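 also: plate controls were enzyme with DMSO for no effect and wells without caspase-3 for full effect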
Luc interf = luminescence interference (SENP counter-screen); shares compounds with SENP7 inh; actives 39% (n = 6,200); inhibition, % at 12.5 µM; Pre-incubated SENP8/Z-RLRGG-aminoluciferin, luciferase luminescence interference; AID 488919;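 active = mean inhibition above about 50% when retested at one dose, limit read from the data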;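 also: plate controls were DMSO wells with completed reaction for no effect and substrate without enzyme for full effect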
Numbers without * were called inactive; . = no result shown. Only some compounds are listed: those with a hit (about 3.3% of all), similar ones and a draw of the others.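 The calls were made as follows, unless noted: active = mean inhibition above about 50% in the one-dose retest (limit read from the data); inactive = the rest.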

SMILES | SENP8 block-1 | SENP7 inh | SENP8 block-2 | SENP6 inh | SENP1 FRET inh | NRP1-CendR mod | SENP8 confirm | SENP6 confirm | SENP7 confirm | Casp3 SENP sel | Luc interf
CCCCN1C=CC(=C2C(=O)c3ccccc3C2=O)C=C1 | 89* | 78* | 12 | 92* | 23 | -6 | -2 | 92* | 100* | 95* | 41
CC(=O)Nc1ccc(NC(=O)CSc2cn(CC(=O)N3CCOCC3)c3ccccc23)cc1 | 5 | 3 | 14 | -3 | 1 | 12 | . | . | . | . | .
Cc1ccccc1-c1noc(-c2ccc(Cl)cc2)n1 | 30 | 79* | 9 | -4 | 2 | 15 | 21 | 26 | 13 | 49 | 8
Fc1cccc(/C=N/Nc2ccccn2)c1 | 55* | 74* | 8 | 43 | -1 | 9 | 51* | 79* | 95* | 77* | 35
CC(=NNC(=O)c1ccncc1)c1ccccc1Cl | . | . | 4 | . | 2 | 18 | . | . | . | . | .
C=CCn1c(N)c(C(=O)NCC2CCCO2)c2nc3ccccc3nc21 (configuration not stated) | 90* | 23 | -274 | 91* | -22 | 15 | 10 | 21 | 15 | 5 | 5
CC(C)COc1ccc(/C=C2/Sc3ccccc3C2=O)cc1 | 94* | 95* | -274 | 96* | -21 | -96 | 4 | 22 | 23 | 16 | 12
O=C(/C=C/c1ccc2c(c1)OCO2)Nc1ccc(Cl)cn1 | -2 | 54* | -373 | 4 | -1 | -20 | -27 | -17 | 9 | 6 | -3
COc1ccc2c(=O)c(-c3nc(C)cs3)coc2c1 | 91* | 96* | -41 | 93* | -4 | -12 | -7 | 53* | 84* | 76* | 57*
N#C/C(=N\Nc1ccc(S(=O)(=O)N2CCCCCC2)cc1)C(N)=S | 15 | -7 | 31 | -18 | 3 | -3 | . | . | . | . | .
CS(=O)(=O)N1CCC(C(=O)NCCC2=CCCCC2)CC1 | 3 | -2 | -1 | -19 | 1 | -4 | . | . | . | . | .
CSc1nc2ccc(NC(=O)c3ccc(F)c(F)c3)cc2s1 | 45 | 74* | -20 | 56* | -3 | -4 | 20 | 44 | 28 | 23 | 8
CSc1ccc(NC(=O)C2(C)CCN2C(=O)Cc2ccc(C(C)(C)C)cc2)cc1 (configuration not stated) | . | . | 12 | . | -2 | 4 | . | . | . | . | .
O=C(Nc1nnc(SCc2ccccc2)s1)c1cccs1 | 69* | 53* | -197 | 86* | 0 | 4 | -4 | 25 | 36 | 30 | 6
O=C(N/N=C/c1cc2c(cc1Cl)OCO2)c1ccncc1 | -6 | 6 | -31 | -4 | 1 | -2 | . | . | . | . | .
Cc1ccc(/C=N/Nc2ccc(Cl)c(C(=O)O)c2)s1 | 84* | 84* | -55 | 96* | -12 | -14 | 96* | 96* | 101* | 50* | 94*
COC(=O)c1oc2ccc(Cl)cc2c1N | 24 | 46 | -307 | 53* | 1 | 7 | 35 | 32 | 69* | 58* | 32
CCOC(=O)CN1C(=O)S/C(=C/c2ccc(C)o2)C1=O | 4 | -3 | 16 | 12 | -3 | -18 | . | . | . | . | .
O=C(c1cccc([N+](=O)[O-])c1)c1cc2ccccc2o1 | -1 | 5 | 16 | 21 | 1 | -8 | . | . | . | . | .
CCOC(=O)CSc1ccc(-c2nc3cc(C)c(C)cc3[nH]2)cn1 | -10 | -17 | -356 | -23 | -18 | -8 | . | . | . | . | .
c1ccc(-n2ncc3c(N4CCCCC4)ncnc32)cc1 | 85* | 84* | 0 | 84* | -22 | -12 | 86* | 84* | 96* | 86* | 84*
COc1ccc(/C=C2\CCc3ccccc3C2=O)cc1O | 95* | 95* | 4 | 99* | -6 | 0 | 96* | 99* | 101* | 92* | 95*
Cc1ccnc(NC(=O)c2cc3ccccc3oc2=O)c1 | 82* | 95* | 9 | 72* | -5 | 9 | 24 | 30 | 22 | 55* | 1
O=c1c2cc([N+](=O)[O-])cc([N+](=O)[O-])c2[nH]n1-c1ccccc1 | 46 | 0 | 31 | 64* | -2 | 15 | 55* | 51* | 79* | 71* | 73*
O=C(c1cnn(-c2ccccc2)c1)c1ccc2ccccc2c1O | 41 | 86* | 14 | 7 | 15 | -12 | 12 | 16 | 0 | 27 | 1
SMILES | SENP8 block-1 | SENP7 inh | SENP8 block-2 | SENP6 inh | SENP1 FRET inh | NRP1-CendR mod | SENP8 confirm | SENP6 confirm | SENP7 confirm | Casp3 SENP sel | Luc interf
C(=N\Nc1ncnc2ccccc12)/c1ccccc1 | 39 | 66* | 10 | 47 | 1 | 1 | 62* | 59* | 85* | 69* | 68*
CC(=O)Nc1cncc(-c2ccccc2F)n1 | . | . | -29 | . | 0 | 12 | . | . | . | . | .
COc1ccc(OC)c(COC(=O)c2cccc(S(=O)(=O)N3CCCCC3)c2)c1 | 13 | -2 | -1 | -2 | 2 | -14 | . | . | . | . | .
O=C(Oc1ccc2ccc(O)cc2c1)c1ccccc1Cl | 74* | 70* | 12 | 89* | 1 | 6 | -20 | 76* | 91* | 34 | 67*
Cc1nc(Nc2ccc(F)cc2)nc(Nc2ccc(F)cc2)c1[N+](=O)[O-] | 3 | 2 | 34 | -2 | 2 | -12 | . | . | . | . | .
Cc1csc(NC(=O)Cc2coc3cc(C)c(C(C)C)cc23)n1 | -3 | 0 | 8 | -17 | 2 | -2 | . | . | . | . | .
COc1cc(/C=C2\SC(=S)N(NC(=O)c3ccc(O)cc3)C2=O)ccc1O | -1 | 3 | 25 | 5 | 13 | -206 | . | . | . | . | .
CCOc1cc2c(C#N)c(N3CCCCC3)nc(N)c2c(N)n1 | 65* | 29 | -327 | 69* | -49 | -97 | 14 | 42 | 26 | 1 | 2
COc1ccc(/C=C2/SC(=S)N(Cc3ccccc3)C2=O)cc1O | -15 | -10 | 20 | -23 | -86 | -16 | . | . | . | . | .
O=C(O)c1ccc(-n2cc(C(=O)c3ccccc3O)cn2)cc1 | 78* | 78* | 12 | 84* | -1 | -4 | 81* | 79* | 93* | 91* | 85*
Cc1ccc(OCC(=O)Nc2cccc(C)n2)c(C)c1 | 45 | 65* | 0 | 74* | 1 | 4 | 30 | 67* | 90* | 69* | 22
